Assay results reported in article PMC9401512 (Clinical Cancer Research, 2021).
Marks after values point to notes of the source that are not given here.

Key:
[1] = system: adults with ER-positive breast cancer; assay: Dose-limiting toxicities in the first 28-day treatment cycle; assay type: in vivo, human
[2] = system: adults with ER-positive breast cancer; assay: Adverse events, serious AEs, deaths, discontinuations; assay type: in vivo, human
Procedure, shortened: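 Open-label phase I/Ib escalation in adults with ER-positive advanced breast cancer. Oral test compound was given once or twice daily, alone or with one of two partner agents, in continuous 28-day cycles. AEs were defined and graded per CTCAE v4.03. The safety set was treated participants with ≥1 valid postbaseline safety assessment. Fed/fasted data were pooled.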

[3] = LSZ102 clinical pharmacokinetics; assay type: in vivo, human
[4] = system: ER-positive breast cancer; assay: Investigator-assessed clinical response; assay type: in vivo, human
Procedure, shortened: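 Local investigator assessed response per RECIST v1.1 in all participants receiving ≥1 dose. ORR = confirmed CR+PR. CBR = CR+PR plus SD or non-CR/non-PD maintained ≥24 weeks. PFS was estimated by Kaplan–Meier. Data were grouped by total daily dose, pooling fed, fasted and food-independent dosing.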

ER protein = assay: Paired biopsy ER protein by IHC; assay type: in vivo, human; details: cycle 1 day 15, single agent
[5] = cited from earlier work

CC(F)(F)c1cc(F)ccc1-c1sc2cc(O)ccc2c1Oc1ccc(/C=C/C(=O)O)cc1 [LSZ102]
DLT: ALT increased, participants ([1]; 450 mg QD): 1^b
DLT: AST increased, participants ([1]; 450 mg QD): 1^b
DLT: Vomiting, participants ([1]; 600 mg QD): 1
DLT: Diarrhea, participants ([1]; 900 mg QD): 2
DLTs, participants ([1]; first 28-day cycle, whole arm): 5%
Recommended dose for expansion: LSZ102 dose ([1]; in vivo): 450 mg once daily
Participants with ≥ 1 DLT, n (%) ([1]; total daily dose 200 mg, QD (n = 4)): 0 n (%)
Participants with ≥ 1 DLT, n (%) ([1]; total daily dose 400 mg, BID (n = 3)): 0 n (%)
Participants with ≥ 1 DLT, n (%) ([1]; total daily dose 400 mg, QD (n = 6)): 0 n (%)
Participants with ≥ 1 DLT, n (%) ([1]; total daily dose 450 mg, BID (n = 5)): 0 n (%)
Participants with ≥ 1 DLT, n (%) ([1]; total daily dose 600 mg (n = 28), QD (n = 23)): 1 (3.6) n (%)
Participants with ≥ 1 DLT, n (%) ([1]; total daily dose 600 mg, BID (n = 5)): 0 n (%)
Participants with ≥ 1 DLT, n (%) ([1]; total daily dose 900 mg, QD (n = 6)): 2 (33.3) n (%)
Discontinuations from study treatment: Adverse event, n (%) ([2]; in vivo): 2 (2.6) n (%)
Discontinuations from study treatment: Death, n (%) ([2]; in vivo): 0 n (%)
Deaths on treatment or within 30 days from the last dose, number ([2]; whole arm): 5
Participants with treatment-related serious AEs, number ([2]; whole arm): 1
Time to Cmax ([3]; discussion summary): approximately 2 hours
Median time to maximum concentration (Cmax) ([3]; fasted conditions): 2 to 3 h
Discontinuations from study treatment: Progressive disease, n (%) ([4]; human, in vivo): 71 (91.0) n (%)
Clinical benefit rate (CBR) ([4]; whole arm): 7.8%
Objective response rate (ORR) ([4]; whole arm): 1.3%
Biopsy ER H-score change from screening (ER protein): trend toward dose-dependent ER degradation
Increase in LSZ102 exposure with a high-fat high-calorie meal [5]: ~2 fold
